In ChEMBL document CHEMBL4689842, “EUbOPEN Chemogenomics Library wave 1” (2021):

System: HEK-293T
Experiment: Multiplex assay against HEK293T;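 on Population Tubulin-Different-Phenotype (%): share of the cells with healthy nuclei that show this phenotype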
Type: toxicity, cell-based
Settings: human
Procedure, shortened: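 On a CQ1 microscope at 37°C and 5% CO2, live cells were imaged after compound addition. They had been stained at seeding with Hoechst33342, BioTracker Green Microtubule Cytoskeleton Dye, MitoTracker Red and Annexin V Alexa Fluor 680. CellPathfinder machine-learning gating assigned cells to Hoechst high-intensity objects or normal cells, normal cells to healthy, pyknosed or fragmented nuclei, and pyknosed cells to mitotic or apoptotic. Tubulin, mitochondrial-mass and membrane-permeability phenotypes are per cents of healthy-nucleus cells.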

[1] = 12 h, 1 µM, compound concentration 1 uM, replicate 1
[2] = 12 h, 1 µM, compound concentration 1 uM, replicate 2
[3] = 12 h, 10 µM, compound concentration 10 uM, replicate 1
[4] = 12 h, 10 µM, compound concentration 10 uM, replicate 2
[5] = 24 h, 1 µM, compound concentration 1 uM, replicate 1
[6] = 24 h, 1 µM, compound concentration 1 uM, replicate 2
[7] = 24 h, 10 µM, compound concentration 10 uM, replicate 1
[8] = 24 h, 10 µM, compound concentration 10 uM, replicate 2
[9] = 48 h, 1 µM, compound concentration 1 uM, replicate 1
[10] = 48 h, 1 µM, compound concentration 1 uM, replicate 2
[11] = 48 h, 10 µM, compound concentration 10 uM, replicate 1
[12] = 48 h, 10 µM, compound concentration 10 uM, replicate 2

Compound: CC(C)N1CCC(C)(C)c2cc(C#Cc3ccc(C(=O)O)cc3)ccc21
- Population Apoptotic (%) [1]: 60%
- Population Fragmented Nuclei (%) [1]: 13%
- Population Healthy Nuclei (%) [1]: 45%
- Population Hoechst High Intensity Objects (%) [1]: 17%
- Population Membrane Permeable-Phenotype (%) [1]: 2%
- Population Mitochondria Different-Phenotype (%) [1]: 74%
- Population Mitotic Cells (%) [1]: 40%
- Population Normal (%) [1]: 82%
- Population Pyknosed Nuclei (%) [1]: 41%
- Population Tubulin-Different-Phenotype (%) [1]: 43%
- Total Cell Count [1]: 278
- Population Apoptotic (%) [2]: 18%
- Population Fragmented Nuclei (%) [2]: 4%
- Population Healthy Nuclei (%) [2]: 54%
- Population Hoechst High Intensity Objects (%) [2]: 8%
- Population Membrane Permeable-Phenotype (%) [2]: 8%
- Population Mitochondria Different-Phenotype (%) [2]: 12%
- Population Mitotic Cells (%) [2]: 81%
- Population Normal (%) [2]: 91%
- Population Tubulin-Different-Phenotype (%) [2]: 6%
- Total Cell Count [2]: 156
- Population Apoptotic (%) [3]: 52%
- Population Fragmented Nuclei (%) [3]: 51%
- Population Healthy Nuclei (%) [3]: 40%
- Population Hoechst High Intensity Objects (%) [3]: 64%
- Population Membrane Permeable-Phenotype (%) [3]: 5%
- Population Mitochondria Different-Phenotype (%) [3]: 66%
- Population Mitotic Cells (%) [3]: 47%
- Population Normal (%) [3]: 35%
- Population Pyknosed Nuclei (%) [3]: 8%
- Population Tubulin-Different-Phenotype (%) [3]: 23%
- Total Cell Count [3]: 563
- Population Apoptotic (%) [4]: 16%
- Population Fragmented Nuclei (%) [4]: 32%
- Population Healthy Nuclei (%) [4]: 61%
- Population Hoechst High Intensity Objects (%) [4]: 44%
- Population Membrane Permeable-Phenotype (%) [4]: 4%
- Population Mitochondria Different-Phenotype (%) [4]: 12%
- Population Mitotic Cells (%) [4]: 83%
- Population Normal (%) [4]: 55%
- Population Pyknosed Nuclei (%) [4]: 5%
- Population Tubulin-Different-Phenotype (%) [4]: 5%
- Total Cell Count [4]: 405
- Population Apoptotic (%) [5]: 58%
- Population Fragmented Nuclei (%) [5]: 13%
- Population Healthy Nuclei (%) [5]: 45%
- Population Hoechst High Intensity Objects (%) [5]: 19%
- Population Membrane Permeable-Phenotype (%) [5]: 6%
- Population Mitochondria Different-Phenotype (%) [5]: 52%
- Population Mitotic Cells (%) [5]: 41%
- Population Normal (%) [5]: 80%
- Population Pyknosed Nuclei (%) [5]: 41%
- Population Tubulin-Different-Phenotype (%) [5]: 49%
- Total Cell Count [5]: 315
- Population Apoptotic (%) [6]: 14%
- Population Fragmented Nuclei (%) [6]: 4%
- Population Healthy Nuclei (%) [6]: 59%
- Population Hoechst High Intensity Objects (%) [6]: 4%
- Population Membrane Permeable-Phenotype (%) [6]: 7%
- Population Mitochondria Different-Phenotype (%) [6]: 4%
- Population Mitotic Cells (%) [6]: 85%
- Population Normal (%) [6]: 95%
- Population Pyknosed Nuclei (%) [6]: 35%
- Population Tubulin-Different-Phenotype (%) [6]: 10%
- Total Cell Count [6]: 168
- Population Apoptotic (%) [7]: 37%
- Population Fragmented Nuclei (%) [7]: 56%
- Population Healthy Nuclei (%) [7]: 40%
- Population Hoechst High Intensity Objects (%) [7]: 62%
- Population Membrane Permeable-Phenotype (%) [7]: 6%
- Population Mitochondria Different-Phenotype (%) [7]: 37%
- Population Mitotic Cells (%) [7]: 62%
- Population Normal (%) [7]: 37%
- Population Pyknosed Nuclei (%) [7]: 4%
- Population Tubulin-Different-Phenotype (%) [7]: 21%
- Total Cell Count [7]: 530
- Population Apoptotic (%) [8]: 0%
- Population Fragmented Nuclei (%) [8]: 29%
- Population Healthy Nuclei (%) [8]: 67%
- Population Hoechst High Intensity Objects (%) [8]: 46%
- Population Membrane Permeable-Phenotype (%) [8]: 3%
- Population Mitochondria Different-Phenotype (%) [8]: 6%
- Population Mitotic Cells (%) [8]: 100%
- Population Normal (%) [8]: 53%
- Population Pyknosed Nuclei (%) [8]: 3%
- Population Tubulin-Different-Phenotype (%) [8]: 9%
- Total Cell Count [8]: 448
- Population Apoptotic (%) [9]: 43%
- Population Fragmented Nuclei (%) [9]: 15%
- Population Healthy Nuclei (%) [9]: 56%
- Population Hoechst High Intensity Objects (%) [9]: 17%
- Population Membrane Permeable-Phenotype (%) [9]: 6%
- Population Mitochondria Different-Phenotype (%) [9]: 29%
- Population Mitotic Cells (%) [9]: 56%
- Population Normal (%) [9]: 82%
- Population Pyknosed Nuclei (%) [9]: 28%
- Population Tubulin-Different-Phenotype (%) [9]: 27%
- Total Cell Count [9]: 389
- Population Apoptotic (%) [10]: 11%
- Population Fragmented Nuclei (%) [10]: 9%
- Population Healthy Nuclei (%) [10]: 80%
- Population Hoechst High Intensity Objects (%) [10]: 2%
- Population Membrane Permeable-Phenotype (%) [10]: 5%
- Population Mitochondria Different-Phenotype (%) [10]: 2%
- Population Mitotic Cells (%) [10]: 88%
- Population Normal (%) [10]: 97%
- Population Pyknosed Nuclei (%) [10]: 10%
- Population Tubulin-Different-Phenotype (%) [10]: 9%
- Total Cell Count [10]: 358
- Population Apoptotic (%) [11]: 37%
- Population Fragmented Nuclei (%) [11]: 57%
- Population Healthy Nuclei (%) [11]: 38%
- Population Hoechst High Intensity Objects (%) [11]: 66%
- Population Membrane Permeable-Phenotype (%) [11]: 7%
- Population Mitochondria Different-Phenotype (%) [11]: 12%
- Population Mitotic Cells (%) [11]: 62%
- Population Normal (%) [11]: 33%
- Population Pyknosed Nuclei (%) [11]: 3%
- Population Tubulin-Different-Phenotype (%) [11]: 3%
- Total Cell Count [11]: 624
- Population Apoptotic (%) [12]: 0%
- Population Fragmented Nuclei (%) [12]: 23%
- Population Healthy Nuclei (%) [12]: 73%
- Population Hoechst High Intensity Objects (%) [12]: 52%
- Population Membrane Permeable-Phenotype (%) [12]: 4%
- Population Mitochondria Different-Phenotype (%) [12]: 1%
- Population Mitotic Cells (%) [12]: 100%
- Population Normal (%) [12]: 47%
- Population Pyknosed Nuclei (%) [12]: 2%
- Population Tubulin-Different-Phenotype (%) [12]: 5%
- Total Cell Count [12]: 571
